Test results: the EternaBench riboswitch data

System: MS2 coat protein
Test: apparent Kd, MS2 coat protein; higher = weaker binding; RNA-MaP array; FMN 200 µM where present
How it was run: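 The apparent Kd is the median of filtered binding-curve fits, one per cluster, to green signal normalised to red-channel RNA signal and control-cluster median Fmax. The clusters were on Illumina sequencing chips, and stalled E. coli RNA polymerase had transcribed the designs on them. Titration used SNAP-549-labelled MS2 coat protein from 0.7 or 1.5 nM, doubling to 3 µM, without and then with constant ligand, in 100 mM Tris-HCl pH 7.5, 80 mM KCl, 4 mM MgCl2, BSA, DTT, yeast tRNA and Tween-20.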

[1] = designed as: ON switch for flavin mononucleotide, no ligand
[2] = ligand present: flavin mononucleotide, designed as: ON switch for flavin mononucleotide
[3] = designed as: OFF switch for flavin mononucleotide, no ligand
[4] = ligand present: flavin mononucleotide, designed as: OFF switch for flavin mononucleotide

Sequence	apparent Kd [1] [nM]	apparent Kd [2] [nM]	apparent Kd [3] [nM]	apparent Kd [4] [nM]
GAUGCAUAUGAGAAGGCGAUCAUGAAACAUGAUCGAGGAUAUCAUGUAAACAUGAGGAUCACCCAUGUAUGGGAAAAGUGCAUC	72.4	11.4	–	–
UGGAGGUCAGGAUAUGCAUGGCGGGACUUGCGUCGUGGCGUGCAGAAGGGACAUGAGGAUCACCCAUGUGGAGG	–	–	124	121
GUCAGCUCGUGAGGAUAUACUUCACUGCUUCGGCAGUGUAUUAAGAUCACAUGAGGAUCACCCAUGUAGAAGGCACGAGCUGAU	–	–	22.8	182
AACUCGUCAGGAUAUGCGCGCAGUUACUGCGCUUCGCAAUUGCAGAAGGGACAUGAGGAUCACCCAUGUAGGUC	–	–	42	45.4
AGUAACAGAGGAUAUACUAUUUUAUGUAUUUAUUAUUUUAAACAUGAGGAUCACCCAUGUAGAAGGCUGAAUGA	–	–	24.7	22.8
CCGAGAAGGAGAGGAUAUGGACAUGAGGAUCACCCAUGUACAUGGGAAUAUAUACUGAAUUUUUACUAGAAGGCUUACAUAAAU	–	–	17.8	14
CGAUGUUAUGUCAGGAUAUGCGUUGCGAAAGCAAUGCAGAAGGGACAUGAGGAUCACCCAUGUCCUAACCAUCG	–	–	12.3	25.1
UUUAUAAAGGUAGGAUAUUGUAUUAUAAUUAAAUAAGAAGGAUCACACAUGAGGAUCACCCAUGUAUGAGGAUCACCCAUGUAU	–	–	15.7	14.4
AUUUCGUUAGCAGGAUAUGGACAGGCCUGUCCGUAUUGAGACAGUAACAUGAGGAUCACCCAUGUCCAGAAGGGCUCGAAGUAU	–	–	30.2	43.9
GGUACUCAAAGAGUACCAAUACGAACAUGAGGAUCACCCAUGUAGGAUAUGCUACUAAAAGAGUAGCAGAAGGACAUGUGCCUA	–	–	13.5	75.4
CUGUACAUAGGAUAUAGUUGUUUUUACAUGAGGAUCACCCAUGUUACUCCUCUCUCUCUUCUAGAAGGAUGUUUUU	–	–	79.8	58.4
UGAGCGACCACAGGAUAUGCUUGAGAAGACCGAGCAGAAGGGUGGAAGAGCGUGCAGUGACAUGAGGAUCACCCAUGUGGUUGG	173	170	–	–
GGAGCUCCAGCGCAGGAUAUCGACCCAGGGACAUGAGGAUCACCCAUGUUCCAAAAAAAAUGGGUCGAGAAGGGCGUUGGAGAGCC	12.6	9.62	–	–
UUAUGUGUCGUAGGAUAUCAUUAGAUUUGUAAUUUAAUUGUAAUUUACAUAUGAGAAGGACGUUUACAUGAGGAUCACCCAUGU	–	–	15.9	14.6
AAUUGACCUGUCAGGAUAUAGAGGGAGACUUACAUCUAGAAGGGACAUGAGGAUCACCCAUGUCAGUUGAGACA	–	–	19.8	22.6
GCCAUCGCAUGAGGAUAUGCUCCGGUUUCCGGAGCAGAAGGCAUGUGAUAACACAUGAGGAUCACCCAUGUAGUUAAGAUGGCA	5.51	4.62	–	–
CCUCGACGGUAGGAUAUCGUCAAACUAUUGUGAUGAGAAGGACUGACAUGAGGAUCACCCAUGUUAACGUGAUA	–	–	20.2	25.3
GAGUACAUCGGAGGAUAUCAUGUAAAUACAUGAGGAUCACCCAUGUCGAUGGAGACAUCGGAGAUUGAGAAGGCCGAUGUACCG	180	8.63	–	–
CUUAAGCUGGCAAGGGCUGGUGAAGAGGAUAUACAUGCUAAGCGAACCACAUGAGGAUCACCCAUGUAGAAGGCUUCCCAGAAA	–	–	159	111

Sequence	apparent Kd [1] [nM]	apparent Kd [2] [nM]	apparent Kd [3] [nM]	apparent Kd [4] [nM]
UUUUACGUAGGAUAUACAUUUUUUUUAUUAUUUUCAUUAUUACAUGAGGAUCACCCAUGUAGAAGGACGAUUUU	–	–	22.8	22
CCGCUCUUGGUCAGGAUAUCUAUGCGGGCCAGCACAGAGAAGGGACAUGAGGAUCACCCAUGUUUCGGGAUGUA	–	–	22.3	38.9
AAGACGUGGGAAGGAUAUCUGGAAUAUCGGUCGAGAGAAGGUCCCUCGACAUGAGGAUCACCCAUGUAACACGGUCUACCGUGG	472	280	–	–
AAUGGUGGAGGAUAUACAUGAGGAUCACCCAUGUAAAUCACACAUGUGGUCAACGCAUGUAGAAGGCCACUAAA	–	–	62.5	104
GCCUCACAUGAGGAUCACCCAUGUCAGGAUAUAGGAGGCGGUAGAAAUCCUACCGCCGCUAGAAGGGACUGGCA	–	–	42.8	90.7
AAGCAGGGAGGAUAUACAUGGACACACAUUGGUGUAGAACUACAUGAGGAUCACCCAUGUAGAAGGCCCAAAUA	–	–	52.9	71.5
AGCUCGGGUUAGGAUAUUCGCAGCAAGAUGACCGAAGAAGGGACCACAUGAGGAUCACCCAUGUUUGUUUAGAA	–	–	25.9	24.5
CAAAGACAAGCAGGAUAUCACAUGAGGAUCACCCAUGUCGGGAUCACCUGAGAGUGUUUAUUAAGUGAGAAGGGCUAGAUCACC	–	–	17.6	31.2
AAAAAACAUGAGGAUCACCCAUGUCAGGAUAUCGUUGAAAAAAAAAAAAAAAAAAAAGCGAGAAGGGACACGAA	–	–	72.6	68.2
CAAGGCGGUGAAGGAUAUACACGGGCGUUGCCAAACAUGAGGAUCACCCAUGUAGAAGGUCACCCUGAGAAGGCUUUAUGCCAU	–	–	382	45.2
CUUUUGUGAGGAUAUUAGUAGUAAAUAAAUAAAAUUACUACUGAGAAGGCACAUGAGGAUCACCCAUGUUCUUC	–	–	19.4	93.8
AAUAACAGAGGAUAUACUAUUUUAUGUAUUUAUUAUUUUAAACAUGAGGAUCACCCAUGUAGAAGGCUGAAUAA	–	–	19.8	20.7
CCUCGACAUGAGGAUCACCCAUGUAAGGAUAUGUUGACGAGCCAGAAAUGGCUGGUCAACAGAAGGUAUAUGUA	–	–	31.9	121
GCCGAUUAAGUGAGGAUAUACCUAUGGAUACAUAGGUAGAAGGCACAUGAGGAUCACCCAUGUUCCUCAUCGGC	–	–	16.8	132
UAUAUAAUAAGAGCUGGAAACUCAACAUGAGGAUCACCCAUGUAGGAUAUCAGCACGAUAAGUGCUGAGAAGGACAACCAGCUC	–	–	19.9	23.3
GCUCUACAUGAGGAUCACCCAUGUUCGGACGCACGAGGAUAUGCAUGGGCGAAAGCUGGUGCAGAAGGCGUGGGAC	209	33.4	–	–
ACUUGACAUGAGGAUCACCCAUGUCAGGAUAUAGUAGGACAAAUAAAUAAAAGUUCUACUAGAAGGGACUUGGG	–	–	25.1	45.3
CUCCUGUGAUUAGGAUAUGUGCGCACUGUGCUAGCAGAAGGGAUCACAUGAGGAUCACCCAUGUGAGUAGCUCACUGUAAAGGG	–	–	111	107
UGCGGAAUCACAGGAUAUGCGGGAAGAACGAUACCGUACAUGAGGAUCACCCAUGUGGCGGCAAAGCAGAAGGGUGGUUCUCGC	8.42	5.79	–	–

Sequence	apparent Kd [1] [nM]	apparent Kd [2] [nM]	apparent Kd [3] [nM]	apparent Kd [4] [nM]
AAUUCACAUGAGGAUCACCCAUGUCAGGAUAUGGUUUCACGUUUUUCUUUGCUUGAGGCCAGAAGGGACAGCUA	–	–	62.8	68.5
UAAACGUUCUAGAAGGUGCUUUUGUUAAACAAGCAAGGAUAUAGACAUGAGGAUCACCCAUGUCUUUGAGACAUCGACAUACUU	–	–	8.41	9.14
CUGAUGUUAGGAUAUCAGGCCGUGCGCGAAGGCGGGCAGCAUGAGAAGGAACAUGAGGAUCACCCAUGUGACGA	–	–	27.2	67.8
CAGCAAAAGUAGAAGGCAGUACUGAUUCAGUACUGAGGAUAUACAUGAGGAUCACCCAUGUAUUCCAGCUGAAUAAUAAAAUAU	–	–	5.43	5.63
GUAGCAUACCGAGGAUAUUCAUACAAUAAAUAAACAUGAGGAUCACCCAUGUGGCGAAAGCCUAGGGAGAAGGCGGAAUGCUAC	154	21.8	–	–
GCUGCAUGCAGAGGAUAUAUAACAUGAGGAUCACCCAUGUAAAAUAUAUGGAUAAACCAGAUAGUAUAGAAGGCUGCAUGCAGC	–	–	22.9	19.1
GGACGUCUCAUUAACAUGAGGAUCACCCAUGUCGAUAGACAUGAGGAUAUGGAUCCUAAUUGGAUCCAGAAGGCAUGGACGUCC	1040	67.6	–	–
GCGUAUUUAAUAUUUAUAUAAUUGUCAGAAGGUGAAAAGACGACAUGAGGAUCACCCAUGUAAUUCAAGGAUAUGAUUAAGCGC	30.7	15.8	–	–
UUACUCAUGUAAGGAUAUGUAGCCGAAACGGCUGCAGAAGGUACUAAAAUACAUGAGGAUCACCCAUGUCUUUUUAAUUUAGAC	216	50.9	–	–
AAGUCGACGGUGAGGAUAUAGGUCGAACGACAGAUCUAGAAGGCACAUGAGGAUCACCCAUGUGGGUAACGUCG	–	–	19.6	28.4
CCAUGGCUGUGAGGAUAUGUCUGACAAAGUCAGACAGAAGGUACAUGAGGAUCACCCAUGUGAAGAAAACCACAUUUGCCAUGG	–	–	6	6.44
AACAGUAGAGGAUAUACAUGAGGAUCACCCAUGUGAGAAUUAAGUGGCGUACCACUAAGUAGAAGGCUACUGGA	–	–	96.9	235
CCAAGAAUAGGAUAUACACGAUGUCAGCUUCUAUACAUCGCACAUGAGGAUCACCCAUGUAGAAGGGUUCUCUC	–	–	735	823
CUCCUACAUGAGGAUCACCCAUGUCAGGAUAUCUCAGUGGCGCCUAAAUGUGCCACCCAGAGAAGGGACGUGCA	–	–	11.6	15.3
AUCAGCUCUUCAGGAUAUACGUCACUGCGUCAGCAGUGUGGUAAGAUCACAUGAGGAUCACCCAUGUAGAAGGGACGAGCUGAU	–	–	12.2	173
ACCACGGGAGGAUAUACAUGAGGAUCACCCAUGUCAACUCCACGUGCCCACGUCCUCUGUAGAAGGCCCUACAU	–	–	16	24.3
CUUUUGUGAGGAUAUUAGUAGUAAAUAUAUAAAAUUACUACUGAGAAGGCACAUGAGGAUCACCCAUGUUCCUC	–	–	31.5	194
CUUUUGUGAGGAUAUUAGUAGUAAAAAAAUAAAAUUACUACUGAGAAGGCACAUGAGGAUCACCCAUGUUUCUC	–	–	28.2	115
